In ChEMBL document CHEMBL4138113, “Novel propanamides as fatty acid amide hydrolase inhibitors” (Eur J Med Chem, 2017) one finds IC50, inhibition and Ki data, which are given here for two compounds.

Assay [1] deals with T1, Fatty-acid amide hydrolase 1 (Homo sapiens, UniProt O00519).
T1 sequence (O00519 whole entry): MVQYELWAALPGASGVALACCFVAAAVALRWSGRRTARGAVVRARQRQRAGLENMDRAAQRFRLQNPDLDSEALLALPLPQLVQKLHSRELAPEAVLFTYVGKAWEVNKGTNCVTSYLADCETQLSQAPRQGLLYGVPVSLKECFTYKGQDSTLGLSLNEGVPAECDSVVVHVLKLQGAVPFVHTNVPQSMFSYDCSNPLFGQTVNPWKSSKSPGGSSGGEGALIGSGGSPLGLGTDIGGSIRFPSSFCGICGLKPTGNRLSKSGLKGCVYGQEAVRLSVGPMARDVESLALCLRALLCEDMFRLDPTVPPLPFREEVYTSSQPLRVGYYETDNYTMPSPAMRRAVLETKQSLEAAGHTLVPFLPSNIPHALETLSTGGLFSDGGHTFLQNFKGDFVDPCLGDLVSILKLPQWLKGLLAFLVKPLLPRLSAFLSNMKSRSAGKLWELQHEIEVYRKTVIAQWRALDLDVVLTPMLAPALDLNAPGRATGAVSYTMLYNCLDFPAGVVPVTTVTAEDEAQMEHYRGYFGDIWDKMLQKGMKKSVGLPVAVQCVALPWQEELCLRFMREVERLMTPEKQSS
In words: Inhibition of FAAH (unknown origin) expressed in human HeLa cells using [3H]AEA as substrate after 2 hrs by liquid scintillation counting analysis. Format: cell-based.

Assay [2] concerns the target Fatty-acid amide hydrolase 1 (Homo sapiens, UniProt O00519, T488A). Kind of assay: Inhibition of FAAH T488A mutant (unknown origin) expressed in human HeLa cells using [3H]AEA as substrate after 2 hrs by liquid scintillation counting analysis. Type of assay: cell-based.
For assay [3], the target named is T1, Fatty-acid amide hydrolase 1. In words: Inhibition of FAAH (unknown origin) expressed in human HeLa cells transfected with empty vector using [3H]AEA as substrate after 2 hrs by liquid scintillation counting analysis. Type of assay: cell-based.
Assay [4] deals with T2, Fatty-acid amide hydrolase 1 (Rattus norvegicus) (UniProt P97612).
T2 sequence (whole entry): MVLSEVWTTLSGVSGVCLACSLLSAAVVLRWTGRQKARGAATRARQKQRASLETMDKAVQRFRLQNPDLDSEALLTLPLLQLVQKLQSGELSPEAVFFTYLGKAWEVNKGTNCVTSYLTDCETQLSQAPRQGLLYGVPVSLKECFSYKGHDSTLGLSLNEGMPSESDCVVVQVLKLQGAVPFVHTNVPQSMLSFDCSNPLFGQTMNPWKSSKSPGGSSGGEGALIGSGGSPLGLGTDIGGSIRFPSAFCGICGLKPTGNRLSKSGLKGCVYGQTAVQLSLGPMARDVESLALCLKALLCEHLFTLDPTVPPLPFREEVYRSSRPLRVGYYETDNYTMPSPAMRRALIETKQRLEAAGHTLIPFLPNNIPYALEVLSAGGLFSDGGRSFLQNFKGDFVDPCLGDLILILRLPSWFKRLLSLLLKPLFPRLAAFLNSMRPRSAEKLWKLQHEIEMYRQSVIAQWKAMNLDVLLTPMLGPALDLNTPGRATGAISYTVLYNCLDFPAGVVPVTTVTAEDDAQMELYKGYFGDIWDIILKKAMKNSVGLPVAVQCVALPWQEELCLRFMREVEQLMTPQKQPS
Kind of assay: Reversible inhibition of rat brain FAAH at 0.2 to 2 uM using [3H]AEA as substrate preincubated for 60 mins followed by substrate addition by liquid scintillation counting analysis. In short, it runs like this: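 Rat brain homogenate at 20-fold normal strength was preincubated with vehicle or compound for 60 min, then diluted 20-fold and assayed with [3H]AEA for 10 min at 37 °C. In parallel, compound was added to vehicle-preincubated aliquots at the post-dilution free concentrations and at the undiluted final concentrations. Tritium was counted after charcoal separation.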

Assay [5] addresses T3, Fatty-acid amide hydrolase 1 (Rattus norvegicus, UniProt P97612).
T3 sequence (P97612 whole entry): T2 sequence (whole entry)
Kind of assay: Competitive inhibition of rat brain FAAH using [3H]AEA as substrate after 10 mins by Dixon plot analysis. Summed up:
(§1)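 Kinetic study in rat brain homogenate (1 µg protein per assay). [3H]AEA hydrolysis ran for 10 min at 37 °C in Tris-EDTA buffer, pH 7.4, with the AEA:fatty acid-free BSA ratio held at 1:~4.5 across substrate levels. Radioactivity was measured by charcoal separation and scintillation counting. Data were fitted to competitive, mixed-type and non-competitive models, and the best model was chosen by Akaike's criterion.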

The target of assay [6] is T4, Prostaglandin G/H synthase 1 (Ovis aries) (UniProt P05979).
T4 sequence (whole entry): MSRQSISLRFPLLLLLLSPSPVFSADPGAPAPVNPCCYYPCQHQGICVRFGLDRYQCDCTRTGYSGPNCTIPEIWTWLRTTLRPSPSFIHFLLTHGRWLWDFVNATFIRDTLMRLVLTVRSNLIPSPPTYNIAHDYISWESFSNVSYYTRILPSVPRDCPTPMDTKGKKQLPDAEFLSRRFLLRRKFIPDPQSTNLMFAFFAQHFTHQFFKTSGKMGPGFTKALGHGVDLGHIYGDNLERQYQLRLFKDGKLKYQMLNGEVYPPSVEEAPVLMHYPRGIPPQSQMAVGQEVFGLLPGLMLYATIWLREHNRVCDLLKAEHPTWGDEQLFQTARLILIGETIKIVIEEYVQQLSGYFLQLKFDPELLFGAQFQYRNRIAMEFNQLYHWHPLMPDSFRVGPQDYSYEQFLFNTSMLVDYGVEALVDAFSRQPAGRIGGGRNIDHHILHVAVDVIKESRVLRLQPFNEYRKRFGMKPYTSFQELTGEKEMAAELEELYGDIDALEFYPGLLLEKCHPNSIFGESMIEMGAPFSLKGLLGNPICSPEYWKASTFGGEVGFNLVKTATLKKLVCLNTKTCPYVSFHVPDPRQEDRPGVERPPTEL
In words: Inhibition of recombinant ovine COX1 at 100 uM using arachidonic acid as substrate after 5 mins. Summed up: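 Oxygen-electrode assay at room temperature in 0.1 M Tris-HCl, pH 7.4, with 1 µM haematin, 2 mM phenol, 5 mM EDTA and 10 µM (final) arachidonic acid or 2-AG. Compound in EtOH was added and a 5 min baseline recorded. The reaction was started with ovine COX-1 or human recombinant COX-2 (200 U), and oxygen consumption was read in 10 s blocks. Means ± SEM, n = 3-4.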

The target in assay [7] is T3, Fatty-acid amide hydrolase 1. Kind of assay: Noncompetitive inhibition of rat brain FAAH using [3H]AEA as substrate after 10 mins by Dixon plot analysis. In short, it runs like this:
as §1

Assay [8] has as its target T2, Fatty-acid amide hydrolase 1 (Rattus norvegicus). In words: Inhibition of rat brain FAAH using [3H]AEA as substrate after 10 mins in presence of N-(3-Methylpyridin-2-yl)-2-(4-((2-(trifluoromethyl)pyridin-4-yl)amino)phenyl)propanamide by liquid scintillation counting analysis. In short, it runs like this: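 Rat (Wistar or Sprague-Dawley) brain homogenate without cerebella, washed and pre-incubated 15 min at 37 °C to clear endogenous substrate. Compound (in ethanol or DMSO) was mixed with 1 µg protein on ice in 10 mM Tris-HCl, 1 mM EDTA, pH 7.4. Reaction used 0.5 µM [3H]AEA with fatty acid-free BSA for 10 min at 37 °C. It was stopped with charcoal/HCl, and supernatant tritium was counted. ≥5 half-log concentrations, ≥3 experiments; maximum inhibition = 100 − fitted bottom.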

Calls of active or inactive are those of the source.

Sequence of Fatty-acid amide hydrolase 1 (Homo sapiens, UniProt O00519, T488A) (O00519 whole entry T488A): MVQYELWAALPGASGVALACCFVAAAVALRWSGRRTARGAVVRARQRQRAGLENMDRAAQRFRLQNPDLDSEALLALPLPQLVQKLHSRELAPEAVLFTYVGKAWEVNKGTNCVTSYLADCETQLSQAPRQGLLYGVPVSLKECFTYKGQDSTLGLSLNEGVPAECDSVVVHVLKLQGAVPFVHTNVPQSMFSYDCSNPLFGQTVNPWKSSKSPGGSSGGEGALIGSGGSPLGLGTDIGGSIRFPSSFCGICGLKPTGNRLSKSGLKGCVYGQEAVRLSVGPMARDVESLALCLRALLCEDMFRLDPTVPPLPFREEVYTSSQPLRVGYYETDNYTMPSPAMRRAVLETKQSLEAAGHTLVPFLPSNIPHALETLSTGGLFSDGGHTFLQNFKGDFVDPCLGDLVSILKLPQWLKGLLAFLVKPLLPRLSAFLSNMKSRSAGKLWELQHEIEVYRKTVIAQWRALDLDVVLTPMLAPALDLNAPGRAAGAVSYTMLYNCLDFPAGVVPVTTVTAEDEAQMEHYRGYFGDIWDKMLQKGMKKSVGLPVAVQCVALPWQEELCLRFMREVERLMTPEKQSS

Usually IC50 stands for the concentration that gives 50% inhibition. A high value points to weaker potency. Usually Ki stands for a measure of affinity in units of concentration, obtained from inhibition or displacement. Higher therefore signals weaker binding. As for `Cc1cccnc1NC(=O)C(C)c1ccc(Nc2ccnc(C(F)(F)F)c2)cc1` (stereo not drawn), the IC50 in assay [1] is 2200 to 6500 nM; in assay [2] it was 1900 to 9400 nM; in assay [3], 2500 nM. The inhibition result in assay [4] was “Active”. The same compound displayed a Ki in assay [5] of 390 nM.

As to `CC(C(=O)Nc1ncccc1Cl)c1ccc(Nc2ccnc(C(F)(F)F)c2)cc1` (stereo not drawn), the inhibition entry in assay [6] and in assay [8] was “Active” in each case. Further, in assay [7], affinity was put at a Ki of 110 nM.
